Source: ChEMBL document CHEMBL1938334, “Quinoline tricyclic derivatives. Design, synthesis and evaluation of the antiviral activity of three new classes of RNA-dependent RNA polymerase inhibitors” (Bioorg Med Chem, 2011)

Columns and labels:
[1] = Cytotoxicity against human CRL7065 cells after 96 hrs by MTT assay; assay type: cell-based, CRL-7065
How it was run: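 Foreskin fibroblasts seeded at 1×10^5 cells/mL in specific medium with 10% FCS and antibiotics; serial compound dilutions, 37 °C, 5% CO2, 96 h, under conditions allowing untreated controls at least three rounds of multiplication. MTT read-out; concentration reducing proliferation by 50% by linear regression versus untreated controls; three independent determinations.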

[2] = tested on: Human immunodeficiency virus 1; assay: Antiviral activity against HIV1 3B infected in human MT4 cells assessed as inhibition of virus-induced cytopathogenicity after 4 days by MTT assay; assay type: functional, organism-based; details: Human immunodeficiency virus 1, 3B, MT4, 96 h
How it was run: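 MT-4 cells (1×10^4 per well) were infected with HIV-1 IIIB at 100 CCID50, m.o.i. 0.01, together with serial compound dilutions. Viability was read by MTT after 4 days at 37 °C. EC50 was taken by linear regression versus untreated controls. Mean of three determinations.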

[3] = tested on: SK-MEL-28; assay: Cytotoxicity against human SK-MEL-28 cells after 96 hrs by MTT assay; assay type: functional; details: SK-MEL-28, 96 h
How it was run: (§1)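 Cells were seeded at 1×10^5 cells/mL: leukaemia/lymphoma lines in RPMI-1640, solid tumour and fibroblast lines in specific media, all with 10% FCS. Serial compound dilutions were applied for 96 h at 37 °C, 5% CO2, under conditions allowing controls at least three rounds of multiplication. Viability was read by MTT. CC50 by linear regression. Mean of three determinations.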

[4] = tested on: DU-145; assay: Cytotoxicity against human DU145 cells after 96 hrs by MTT assay; assay type: functional; details: DU-145, 96 h; how it was run: as §1
[5] = Cytotoxicity against BHK21 cells after 48 to 96 hrs by MTT assay; assay type: cell-based, Mesocricetus auratus, BHK-21; details: hamster
How it was run: (§2)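 MDBK seeded at 6×10^5 and BHK at 1×10^6 cells/mL in MEM-Earle's with L-glutamine, 1 mM pyruvate, kanamycin, plus 10% horse serum (MDBK) or 10% FBS (BHK). Cells were grown at 37 °C, 5% CO2 with serial compound dilutions (DMSO stocks diluted in medium). Viability by MTT after 48–96 h. CC50 was taken by linear regression versus untreated controls; three independent determinations.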

[6] = tested on: SK-MES-1; assay: Cytotoxicity against human SKMES1 cells after 96 hrs by MTT assay; assay type: functional; details: SK-MES-1, 96 h; how it was run: as §1
[7] = tested on: Hepatitis C virus; assay: Antiviral activity against HCV1b infected in human GS4.1 cells assessed as inhibition of virus-induced cytopathogenicity by measuring viral NS4A protein level after 72 hrs by ELISA; assay type: functional, organism-based, Hepacivirus hominis; details: genotype 1b
How it was run: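 GS4.1 cells are Huh-7 cells carrying a genotype 1b subgenomic replicon, kept in 0.5 mg/mL G418. They were seeded at 7.5×10^3 cells/well with two-fold serial dilutions of compound (top 75 μM) and incubated 72 h at 37 °C. Huh-7 cells without the replicon served as negative control. NS4A was measured by cell ELISA with anti-NS4A mAb A-236, peroxidase and o-phenylenediamine, A492. EC50 came from four-parameter sigmoidal fit.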

[8] = tested on: Human orthopneumovirus; assay: Antiviral activity against Human respiratory syncytial virus A2 infected in african green monkey Vero 76 cells assessed as reduction of virus-induced plaque formation after 5 days using crystal violet staining; assay type: functional, organism-based; details: 120 h
[9] = Cytotoxicity against human GS4.1 cells; assay type: cell-based
How it was run: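 Huh-7 cells carrying HCV genotype 1b subgenomic replicon, grown in D-MEM/10% FBS with 0.5 mg/mL G418. Seeded at 7.5×10^3 cells/well with two-fold serial dilutions (top 75 μM), incubated 72 h at 37 °C. Viability by MTS-type Cell Titer 96 Aqueous One reagent; CC50 from % cytotoxicity versus concentration curves.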

[10] = tested on: CCRF-CEM; assay: Cytotoxicity against human CCRF-CEM cells after 96 hrs by MTT assay; assay type: functional; how it was run: as §1
[11] = Cytotoxicity against human MT4 cells after 96 hrs by MTT assay; assay type: cell-based
How it was run: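 Exponentially growing MT-4 cells seeded at 1×10^5 cells/mL in RPMI-1640 with 10% FBS, penicillin and streptomycin. Incubated with serial compound dilutions at 37 °C, 5% CO2 for 96 h; viability by MTT. CC50 by linear regression relative to untreated controls; mean of three independent determinations.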

[12] = tested on: Coxsackievirus B5; assay: Antiviral activity against Human coxsackievirus B5 Ohio-1 infected in african green monkey Vero 76 cells assessed as reduction of virus-induced plaque formation after 3 days using crystal violet staining; assay type: functional, organism-based; details: Enterovirus B, Ohio-1, Vero, 72 h
[13] = tested on: MCF7; assay: Cytotoxicity against human MCF7 cells after 96 hrs by MTT assay; assay type: functional; details: MCF7, 96 h; how it was run: as §1
[14] = Antiviral activity against Bovine viral diarrhea virus 1-NADL infected in MDBK cells assessed as inhibition of virus-induced cytopathogenicity after 3 to 4 days by MTT assay; assay type: functional, cell-based; details: Bovine viral diarrhea virus isolates and strains
How it was run: (§3)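 Host cells were seeded in 96-well plates at 3×10^4 cells/well (MDBK) or 5×10^4 cells/well (BHK-21) and grown to confluent monolayers overnight. They were infected at m.o.i. 0.01 in maintenance MEM with 0.5% inactivated FBS. Serial compound dilutions were added after 1 h. Viability was read by MTT after 3–4 days at 37 °C. EC50 was taken by linear regression against untreated controls. Mean of three determinations.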

[15] = tested on: CCRF-SB; assay: Cytotoxicity against human CCRF-SB cells after 96 hrs by MTT assay; assay type: functional; how it was run: as §1
[16] = tested on: Reovirus sp.; assay: Antiviral activity against Reovirus type-1 3651 infected in hamster BHK21 cells assessed as inhibition of virus-induced cytopathogenicity after 3 to 4 days by MTT assay; assay type: functional, organism-based; details: Reovirus sp., 3651, BHK-21; how it was run: as §3
[17] = tested on: Poliovirus 1; assay: Antiviral activity against Human poliovirus 1 strain Sabin Chat infected in african green monkey Vero 76 cells assessed as virus-induced reduction of plaque formation after 2 days using crystal violet staining; assay type: functional, cell-based; details: Enterovirus C, 48 h
[18] = Antiviral activity against Vaccinia virus Lister Elstree infected in african green monkey Vero 76 cells assessed as reduction of virus-induced plaque formation after 3 days using crystal violet staining; assay type: functional, cell-based; details: 72 h
[19] = tested on: WIL2-NS; assay: Cytotoxicity against human WIL2-NS cells after 96 hrs by MTT assay; assay type: functional; how it was run: as §1
[20] = tested on: Human alphaherpesvirus 1; assay: Antiviral activity against Human herpesvirus 1 strain KOS infected in african green monkey Vero 76 cells assessed as reduction of virus-induced plaque formation after 3 days using crystal violet staining; assay type: functional, organism-based; details: Human alphaherpesvirus 1, KOS, 72 h
[21] = tested on: Vesicular stomatitis Indiana virus; assay: Antiviral activity against clinical isolate Vesicular stomatitis Indiana virus infected in african green monkey Vero 76 cells assessed as reduction of virus-induced plaque formation after 2 days using crystal violet staining; assay type: functional, organism-based; details: 48 h
[22] = tested on: Yellow fever virus; assay: Antiviral activity against Yellow fever virus 17D Stamaril Pasteur J07B01 infected in hamster BHK21 cells assessed as inhibition of virus-induced cytopathogenicity after 3 to 4 days by MTT assay; assay type: functional, cell-based; details: Stamaril Pasteur J07B01, BHK-21; how it was run: as §3
[23] = Cytotoxicity against MDBK cells after 48 to 96 hrs by MTT assay; assay type: cell-based, Bos taurus; details: cattle; how it was run: as §2
[24] = Inhibition of Bovine viral diarrhea virus 1-NADL recombinant NS5B Cdelta 21 RNA dependent RNA polymerase expressed in Escherichia coli (DE3) using GTP as substrate preincubated for 30 mins before substrate addition measured after 120 mins by fluorescence assay
[25] = Inhibition of HCV1b BK 6xHis-tagged recombinant NS5B Cdelta 21 RNA dependent RNA polymerase expressed in Escherichia coli (DE3) using GTP as substrate preincubated for 30 mins before substrate addition measured after 120 mins by fluorescence assay; design: species or system Hepatitis C virus (isolate BK)
How it was run: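 His-tagged NS5B (BVDV C-terminal Δ24; HCV1b Δ21) from E. coli Rosetta 2(DE3)pLysS, Ni-NTA purified, 500–600 ng per 20 μL. The template was poly(rC) 10 μg/mL and the primer oligo(rG)12 0.1 μg/mL, with GTP 80 μM. Buffer: 20 mM Tris pH 7.0, 0.5 mM MnCl2 or 5 mM MgCl2, 5% DMSO. Enzyme/drug 30 min at RT, then GTP added; 120 min at 37 °C (BVDV) or 25 °C (HCV). Read-out was dsRNA dye fluorescence (ex 480/em 520). IC50 from dose–response fits.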

[26] = Cytotoxicity against african green monkey Vero 76 cells after 48 to 96 hrs by crystal violet staining; assay type: cell-based; details: chlorocebus sabaeus
How it was run: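 Vero-76 cells were seeded at 4×10^5 cells/mL in D-MEM with L-glutamine, kanamycin and 10% FBS, then exposed to serial compound dilutions at 37 °C, 5% CO2 for 48–96 h. Viability was read by crystal violet staining. 50% cytotoxic concentration by linear regression relative to untreated controls; mean of three independent determinations.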

[27] = tested on: HepG2; assay: Cytotoxicity against human HepG2 cells after 96 hrs by MTT assay; assay type: functional; details: HepG2, 96 h; how it was run: as §1
[28] = Cytotoxicity against human MRC5 cells after 96 hrs by MTT assay; assay type: cell-based; how it was run: as §1

Compound	CC50 at 96 h [1]	EC50 [2]	CC50 [3]	CC50 [4]	CC50 [5]	CC50 [6]	EC50 [8]	CC50 [10]	CC50 at 96 h [11]	EC50 [12]	CC50 [13]	EC50 [14]	EC50 [16]	EC50 [17]	EC50 [18]	EC50 [20]	EC50 [21]	EC50 [22]	CC50 [23]	CC50 [26]	further results
O=c1[nH]c2cc3cccnc3c(Cl)c2nc1Cc1ccccc1	> 100 µM	> 15 µM	> 100 µM	≥ 100 µM	> 100 µM	> 100 µM	> 88 µM	19 µM	15 µM	> 88 µM	> 100 µM	2.6 µM	> 100 µM	> 88 µM	> 88 µM	> 88 µM	> 88 µM	> 100 µM	> 100 µM	88 µM	EC50 [7]: > 65 µM; CC50 [9]: 65 µM; CC50 [15]: 25 µM; CC50 [19]: 33 µM; IC50 [24]: 1.2 µM; IC50 [25]: > 10 µM; CC50 [27]: 72 µM
O=c1[nH]c2cc3cccnc3c(Cl)c2nc1-c1ccccc1	16 µM	> 22 µM	5.6 µM	7.4 µM	> 100 µM	8 µM	12 µM	16 µM	22 µM	> 100 µM	7.6 µM	11 µM	> 100 µM	> 100 µM	> 100 µM	> 100 µM	> 100 µM	> 100 µM	> 100 µM	> 100 µM	EC50 [7]: > 11 µM; CC50 [9]: 11 µM; CC50 [15]: 19 µM; IC50 [24]: 1 µM; IC50 [25]: > 10 µM; CC50 [27]: 8 µM
CC[C@@]1(O)C(=O)OCc2c1cc1n(c2=O)Cc2cc3ccccc3nc2-1 [CAMPTOTHECIN]	0.3 µM		0.07 µM	0.015 µM		0.03 µM		0.003 µM			0.02 µM										CC50 at 96 h [28]: 0.2 µM; CC50 [15]: 0.004 µM; CC50 [19]: 0.005 µM; CC50 [27]: 0.02 µM
Oc1ccnc2c(Cl)c3[nH]nnc3cc12		> 100 µM			> 100 µM		> 100 µM		> 100 µM	> 100 µM		> 100 µM	≥ 100 µM	> 100 µM	> 100 µM	> 100 µM	> 100 µM	> 100 µM	> 100 µM	> 100 µM	
CC(C)c1nc2c(Cl)c3ncccc3cc2[nH]c1=O		> 100 µM			> 100 µM		> 100 µM		100 µM	> 100 µM		100 µM	> 100 µM	> 100 µM	> 100 µM	> 100 µM	> 100 µM	> 100 µM	> 100 µM	> 100 µM	
CCOC(=O)C(C)c1nc2c(Cl)c3ncccc3cc2[nH]c1=O (stereo not given)		> 11 µM			75 µM		62 µM		11 µM	> 100 µM		10 µM	> 75 µM	> 100 µM	> 100 µM	> 100 µM	> 100 µM	50 µM	> 100 µM	> 100 µM	
